Laboratory results from ChEMBL document CHEMBL3407476, “Design, synthesis and cytotoxic evaluation of 4-methylidenepyrazolidin-3-ones” (Eur J Med Chem, 2015).

What was measured:
MCF7 = assay: Cytotoxicity against human MCF7 cells assessed as growth inhibition after 48 hrs by MTT assay; format: functional, cell-based; conditions: MCF7, 48 h
Summary of the method: (§1)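 Leukemia cells in RPMI 1640 and MCF-7 in DMEM, both with 10% heat-inactivated FBS. HUVECs were grown per the supplier's protocol at passages 3–8. Cultures were kept at 37 °C in humidified 5% CO₂ and seeded at 8 × 10³ cells/well. After 24 h, compounds from fresh DMSO stocks were added over 10^-7 to 10^-3 M. Absorbance was read at 560 nm against untreated cells. IC50 came from concentration–response curves, as mean ± SD of at least three experiments.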

[1] = Cytotoxicity against human HL60 cells assessed as growth inhibition after 48 hrs by MTT assay; format: functional, cell-based; conditions: HL-60, 48 h; summary of the method: as §1
[2] = Cytotoxicity against human NALM6 cells assessed as growth inhibition after 48 hrs by MTT assay; format: functional, cell-based; conditions: NALM-6, 48 h; summary of the method: as §1
[3] = Therapeutic index, ratio of IC50 for HUVEC to IC50 for human HL60 cells; format: cell-based, HL-60; conditions: HUVEC and HL60 cells, read-out: Ratio IC50
HUVEC = assay: Cytotoxicity against HUVEC assessed as growth inhibition after 48 hrs by MTT assay; format: cell-based; conditions: Homo sapiens; summary of the method: as §1
[4] = Therapeutic index, ratio of IC50 for HUVEC to IC50 for human NALM6 cells; format: cell-based, NALM-6; conditions: HUVEC and NALM6 cells, read-out: Ratio IC50

Work on `C=C1C(=O)N(c2ccccc2)N(C)C1CCCCCCCCC` (stereo not given) yielded an IC50 (MCF7) of 91.1 µM, an IC50 [1] of 49.9 µM and an IC50 [2] of 57.5 µM.
Molecule `C=C1CN(C)N(c2ccc(Br)cc2)C1=O` has an IC50 (MCF7) of 43.8 µM, an IC50 [1] of 51.8 µM and an IC50 [2] of 62 µM.
`C=C1C(=O)N(c2ccccc2)N(C)C1c1ccccc1` (stereo not given) showed an IC50 (MCF7) of 84.4 µM, an IC50 [1] of 40.9 µM and an IC50 [2] of 24.4 µM.
Molecule `C=C1C(=O)N(c2ccccc2)N(c2ccccc2)C1C` (stereo not given) has an IC50 (MCF7) of 12.5 µM, an IC50 [1] of 5.85 µM and an IC50 [2] of 6.98 µM. For the same molecule, the selectivity ratio [3] was 5, the IC50 (HUVEC) was 29.9 µM and the selectivity ratio [4] was 4.
Molecule `C=C1CN(C)N(c2ccccc2)C1=O` has an IC50 (MCF7) of 56 µM, an IC50 [1] of 45.7 µM and an IC50 [2] of 56 µM.
With `C=C1C(=O)N(c2ccccc2)N(c2ccccc2)C1c1ccccc1` (stereo not given) the IC50 (MCF7) was 4.5 µM, the IC50 [1] was 1.61 µM and the IC50 [2] was 3.82 µM. It also gave an IC50 (HUVEC) of 4.46 µM.
For `C=C1C(=O)N(c2ccccc2)N(C)C1c1ccc(OC)cc1` (stereo not given), the IC50 (MCF7) was 75 µM, the IC50 [1] was 37.3 µM and the IC50 [2] was 49.3 µM.
With `C=C1C(=O)N(c2ccccc2)N(C)C1C` (stereo not given) the IC50 (MCF7) was 153 µM, the IC50 [1] was 531 µM and the IC50 [2] was 412 µM.
Molecule `C=C1CN(C)N(c2ccc(C)cc2)C1=O` has an IC50 (MCF7) of 59.1 µM, an IC50 [1] of 65.7 µM and an IC50 [2] of 90.1 µM.
Work on `C=CC1C(=C)C(=O)N(c2ccccc2)N1c1ccccc1` (stereo not given) yielded an IC50 (MCF7) of 5.1 µM, an IC50 [1] of 1.32 µM and an IC50 [2] of 0.74 µM. The IC50 (HUVEC) was 2.73 µM and the selectivity ratio [4] was 4.
With `C=C1C(=O)N(c2ccccc2)N(C)C1CCCC` (stereo not given) the IC50 (MCF7) was 235 µM, the IC50 [1] was 460 µM and the IC50 [2] was 432 µM.
Molecule `C=C1CN(C)N(c2ccc(Cl)cc2)C1=O` has an IC50 (MCF7) of 45.2 µM, an IC50 [1] of 38.1 µM and an IC50 [2] of 51.9 µM.
Work on `C=C1C(=O)N(c2ccccc2)N(c2ccccc2)C1CC` (stereo not given) yielded an IC50 (MCF7) of 20 µM, an IC50 [1] of 8.89 µM and an IC50 [2] of 14.9 µM. It also gave an IC50 (HUVEC) of 23.9 µM.
In the case of `C=C1C(=O)NC(C)C1c1ccc(Br)cc1` (stereo not given), the IC50 [1] is reported as 515 µM and the IC50 [2] is reported as 439 µM.
`C=C1C(=O)N(c2ccccc2)N(C)C1CC` (stereo not given) showed an IC50 (MCF7) of 185 µM, an IC50 [1] of 750 µM and an IC50 [2] of 576 µM.
`C=C1C(=O)N(c2ccccc2)N(c2ccccc2)C1CCCC` (stereo not given) showed an IC50 (MCF7) of 25.2 µM, an IC50 [1] of 8.92 µM and an IC50 [2] of 29.1 µM. It also gave an IC50 (HUVEC) of 27 µM.
